Test results reported in ChEMBL document CHEMBL3352644, “Selenadiazole derivatives as potent thioredoxin reductase inhibitors that enhance the radiosensitivity of cancer cells” (Eur J Med Chem, 2014).
≈ marks a conversion by molar mass, not a printed value. Calls of active or inactive are those of the source. No cut-off for these calls is given here.

Experiments:
[1] = tested on: A-375; test: Induction of apoptosis in human A375 cells assessed as caspase 9 activation at 2 ug/mL incubated for 6 hrs followed by irradiation with 8 Gy X-ray at 37 degC for 12 hrs by Western blotting method; format: functional, cell-based
Summary of the method: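 A375 cells treated with 2 µg/ml alone or with 8 Gy X-ray (6 h pretreatment, then 12 h; 18 h total). RIPA lysates (50 µg protein) run on SDS-PAGE and immunoblotted for caspases and PARP cleavage. Reprobed for β-actin as loading control.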

[2] = organism: Homo sapiens; test: Binding affinity to PMB-AGUVGAGLIK TrxR model peptide (unknown origin) at peptide to compound molar ratio of 1:1 at 37 degC for 18 hrs by MALDI-TOF-MS/MS assay
Summary of the method: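 Pre-reduced TrxR model peptide PMB-Ala-Gly-Sec-Val-Gly-Ala-Gly-Leu-Ile-Lys incubated with compound at 1:1 molar ratio, 37 °C, 18 h; adducts examined by MALDI-TOF MS, looking for compound-derived mass shifts and fragment peaks.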

[3] = tested on: A-375; test: Cytotoxicity against human A375 cells after 18 hrs by MTT assay; format: functional, cell-based; conditions: A-375, 18 h
Summary of the method: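 A375 cells (DMEM, 10% FBS, 37 °C, 5% CO2) seeded at 4 × 10⁴ cells/well and grown to 70–80% confluence. Treated with 0, 1, 2, 4, 8, 16 or 32 µg/ml for 6 h, then given 0 or 8 Gy X-ray (linear accelerator, 1.5 Gy/min), then 12 h more at 37 °C. MTT 4 h, formazan dissolved in DMSO, read at 570 nm; % of control; three repeats.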

[4] = target: c-Jun N-terminal kinase, JNK (Homo sapiens) (UniProt P45983+P53779+P45984); test: Induction of JNK phosphorylation in human A375 cells at 4 ug/mL incubated for 6 hrs followed by irradiation with 8 Gy X-ray at 37 degC for 12 hrs by Western blotting method; format: cell-based; conditions: A-375
Summary of the method: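 A375 cells pretreated 6 h with compound at 4 µg/ml, given 0 or 8 Gy X-ray, then incubated 12 h more. Lysed in RIPA buffer, pH 7.4, with protease and phosphatase inhibitors; 50 µg protein run on SDS-PAGE and blotted to nitrocellulose. Blocked in 5% milk; primary antibodies 1:1000, 10 h at 4 °C; HRP secondary 1:2000.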

SMILES: COc1cc(-c2nc3cc(-c4ccc5n[se]nc5c4)ccc3[nH]2)cc(OC)c1OC
- Activity [1]: Active
- Activity [2]: Active
- IC50 [3]: 12.4 µg/mL (≈ 26.6 µM)
- Activity [4]: Active
